Here are results for 17 molecules from ChEMBL document CHEMBL4732170, “Discovery of Small-Molecule Antagonists of the PWWP Domain of NSD2” (J Med Chem, 2021).

Activity calls are given as the source filed them. The rule behind the calls is not given here.

For assay [1], the target named is T1, Histone-lysine N-methyltransferase NSD2 (Homo sapiens) (UniProt O96028).
T1 sequence (whole entry): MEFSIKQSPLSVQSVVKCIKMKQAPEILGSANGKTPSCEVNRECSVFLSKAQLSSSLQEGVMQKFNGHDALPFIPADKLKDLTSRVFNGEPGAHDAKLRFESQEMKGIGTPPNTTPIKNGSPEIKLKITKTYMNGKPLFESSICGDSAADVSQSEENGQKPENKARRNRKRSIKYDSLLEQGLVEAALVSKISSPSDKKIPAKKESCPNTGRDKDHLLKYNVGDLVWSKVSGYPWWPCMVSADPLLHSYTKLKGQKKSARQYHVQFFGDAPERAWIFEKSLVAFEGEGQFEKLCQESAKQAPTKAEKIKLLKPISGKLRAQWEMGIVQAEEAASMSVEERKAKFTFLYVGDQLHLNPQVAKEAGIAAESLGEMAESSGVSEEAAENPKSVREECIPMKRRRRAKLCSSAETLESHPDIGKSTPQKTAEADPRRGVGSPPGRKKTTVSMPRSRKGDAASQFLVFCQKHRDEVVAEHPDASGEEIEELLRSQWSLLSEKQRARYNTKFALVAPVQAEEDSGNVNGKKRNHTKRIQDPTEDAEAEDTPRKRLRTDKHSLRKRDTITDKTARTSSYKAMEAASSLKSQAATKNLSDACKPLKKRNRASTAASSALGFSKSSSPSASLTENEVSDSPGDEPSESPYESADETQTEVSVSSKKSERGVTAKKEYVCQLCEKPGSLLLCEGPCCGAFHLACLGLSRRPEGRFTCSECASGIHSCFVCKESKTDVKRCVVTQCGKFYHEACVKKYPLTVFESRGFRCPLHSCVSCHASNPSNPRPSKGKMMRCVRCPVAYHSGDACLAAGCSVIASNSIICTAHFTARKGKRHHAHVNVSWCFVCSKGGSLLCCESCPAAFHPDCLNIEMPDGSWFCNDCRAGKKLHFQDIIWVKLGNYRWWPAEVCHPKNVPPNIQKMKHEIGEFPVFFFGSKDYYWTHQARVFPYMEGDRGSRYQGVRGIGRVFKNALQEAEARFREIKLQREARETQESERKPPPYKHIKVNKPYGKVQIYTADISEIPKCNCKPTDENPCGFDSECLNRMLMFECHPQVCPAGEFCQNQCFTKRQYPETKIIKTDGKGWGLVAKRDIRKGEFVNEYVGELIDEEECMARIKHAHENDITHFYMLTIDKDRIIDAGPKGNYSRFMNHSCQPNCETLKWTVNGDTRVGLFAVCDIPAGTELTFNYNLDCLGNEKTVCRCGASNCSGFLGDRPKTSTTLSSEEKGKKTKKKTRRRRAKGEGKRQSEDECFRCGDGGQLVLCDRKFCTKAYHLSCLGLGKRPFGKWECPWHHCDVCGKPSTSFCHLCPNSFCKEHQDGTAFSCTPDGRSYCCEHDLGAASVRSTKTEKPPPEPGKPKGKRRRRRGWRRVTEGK
Put plainly: Binding affinity to NSD2 PWWP1 domain (unknown origin) assessed as change in aggregation temperature at 500 uM by heating at 25 to 85 degC by differential static light scattering method. The conditions noted are these: for deltaT: filed as antagonist.

Assay [2] addresses T1, Histone-lysine N-methyltransferase NSD2 (Homo sapiens). Put plainly: (§1) Binding affinity to NSD2 PWWP1 domain (unknown origin) assessed as dissociation constant by surface plasmon resonance analysis. The essentials:
(§2)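 SPR in single-cycle kinetics, HBS-EP buffer (20 mM HEPES pH 7.4, 150 mM NaCl, 3 mM EDTA, 0.05% Tween-20) with 5% DMSO. Ten concentrations from 200 μM top, twofold dilutions. Contact time 60 s, dissociation 120 s, flow 75 μL/min; Kd derived.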
Background: In SPR one partner is held on a chip, and binding of the other changes the refractive index at the surface.

Assay [3] deals with T2, Histone-lysine N-methyltransferase NSD2 (Homo sapiens, UniProt O96028).
T2 sequence (O96028 whole entry): T1 sequence (whole entry)
The assay is described as §1. The method in brief: as §2

With `O=C(c1ccccc1)N1CCCC1c1ccccc1` (configuration not stated), the result in assay [1] and in assay [2] was inactive.

Consider `COC(=O)c1ccc(C(=O)N2CCCC2c2ccc(F)cc2)cc1` (configuration not stated), for which the deltaT in assay [1] is 1.4 °C. Further, the dissociation constant Kd (in general, the free concentration of one partner at which half of the binding sites on the other are occupied at equilibrium, for simple one-to-one binding) in assay [3] came to 173 µM.

In the case of `N#Cc1ccc(C(=O)N2CCCC2c2ccccc2)cc1` (configuration not stated), in assay [1], the deltaT stood at 2.4 °C. For the same molecule, the dissociation constant (Kd) in assay [3] was 110 µM.

As to `N#Cc1ccc(C(=O)N2CCCC2c2ccc3c(c2)OCCO3)cc1` (configuration not stated), in assay [1], the deltaT turned out to be 2.7 °C. In addition, the Kd in assay [3] worked out at 138 µM.

As for `CC(C)N(Cc1ccc(F)cc1)C(=O)c1ccc(C#N)cc1`, the result in assay [1] and in assay [2] was inactive.

Take `Cc1ccc(C(=O)N2CCCC2c2ccc(Cl)cc2)cc1` (configuration not stated): the outcome in assay [1] and in assay [2] was inactive.

Consider `N#Cc1ccc(C(=O)N(Cc2ccc(F)cc2)C2CC2)cc1`, for which the Kd in assay [3] was 7 µM.

On to `N#Cc1ccc(C(=O)N(Cc2ccc(F)cc2)C2CCCCC2)cc1`, for which the result in assay [1] and in assay [2] was inactive.

In the case of `N#Cc1ccc(C(=O)N(Cc2ccc(F)cc2)C2CCC2)cc1`, the deltaT in assay [1] was 1.1 °C. In addition, in assay [3], the Kd stood at 114 µM.

As for `N#Cc1ccc(C(=O)N2CCCC2c2ccc(Cl)cc2)cc1` (configuration not stated), the Kd in assay [3] was determined as 175 µM.

On to `N#Cc1ccc(C(=O)NCc2ccc(F)cc2)cc1`, for which the outcome in assay [1] and in assay [2] was inactive.

On to `COc1ccc(C2CCCN2C(=O)c2ccc(C#N)cc2)cc1` (configuration not stated), for which the deltaT in assay [1] was found to be 2.4 °C. The dissociation constant Kd in assay [3] was found to be 208 µM.

For the molecule `N#Cc1ccc(C(=O)N2CCCC2c2ccncc2)cc1` (configuration not stated), the deltaT in assay [1] worked out at 2.8 °C. Also, the dissociation constant (Kd) in assay [3] is 160 µM.

In the case of `CN(Cc1ccc(F)cc1)C(=O)c1ccc(C#N)cc1`, the deltaT in assay [1] stood at 2 °C. The Kd in assay [3] came out at 74 µM.

Take `N#Cc1ccc(C(=O)N2CCCC2c2ccsc2)cc1` (configuration not stated): the deltaT in assay [1] came to 2.2 °C. The Kd in assay [3] was 178 µM.

Consider `O=C(c1ccc(N2CNC=N2)cc1)N1CCCC1c1ccc(F)cc1` (configuration not stated), for which the deltaT in assay [1] was determined as 1.2 °C. In assay [3], the Kd was determined as 297 µM.

In the case of `N#Cc1ccc(C(=O)N(CC2CCOC2)C2CC2)cc1` (configuration not stated), the deltaT in assay [1] was 5.4 °C. The Kd in assay [3] worked out at 5.7 µM.
